Source: PubChem (The Scripps Research Institute Molecular Screening Center)
A selection: hits, their analogues and other compounds. The true share with any hit is near 3.9%.
TAAR1 antagonist: antagonists of human TAAR1. inhibition, % at 3 µM. Q96RJ0. hit rate 1.5% among 360,000. CHO RD-HGA16 TAAR1, Fluo-8 calcium fluorescence, antagonist;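 active means inhibition above a per-plate cutoff, the mean inhibition of test compounds on that plate plus 3 SD, cut at about 49% in these data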
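Test system: CHO RD-HGA16 cells bearing hTAAR1 | Reagent: β-PEA, EC80 | Compound dosing: 3 µM, single point | Schedule: Dye loading 75 min at 37 °C, then 30 min room temperature | Signal: Calcium fluorescence with Fluo-8 | Evaluation: Percent inhibition of PEA-evoked calcium signal, max/basal emission ratio | Control set: DMSO-only wells and EC80 β-PEA-stimulated wells | Repeats: Singlicate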
M1 ag: human M1 muscarinic receptor agonism; hit rate 0.33% among 360,000; CHO-K1 hM1, Fluo-8 calcium fluorescence, agonist mode; 0% DMSO, 100% acetylcholine EC100; activation, % at 3 µM;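 active means activation above the run's mean compound activation plus 3 SD, cut at about 16% in these data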;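 further: peak over basal fluorescence ratio within a 140 s kinetic read after compound addition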
M1 PAM: human CHRM1 positive allosteric modulation | CHO-K1 hM1, Fluo-8 calcium fluorescence, ACh EC20; 0% = ACh EC20, 100% = maximal ACh | AID 588819 | hit rate 0.088% among 360,000 | activation, % at 3 µM | P11229; in the data active means activation above about 19%, passing the limit was not always enough
m5-HT2A agonist: agonists of mouse serotonin 5-HT2A receptor (HTR2A). P35363. CHO-K1 mHTR2A beta-arrestin complementation, luminescence; percent of 30 µM serotonin response. activation, % at 7.6 µM. hit rate 0.66% among 360,000. AID 624169;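 active means activation above a run cutoff, the mean activation of all tested compounds plus 3 SD, cut at about 14% in these data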
M1 antag: human CHRM1 antagonism. P11229. inhibition, % at 3 µM. hit rate 1.3% among 360,000. CHO-K1 hM1, Fluo-8 calcium fluorescence, ACh EC80 antagonist;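 active means percent inhibition above its own plate's cutoff, namely the mean of that plate's compound wells plus 3 SD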;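 further: peak over basal fluorescence ratio during 140 s after agonist addition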
TAAR1 agonist: agonists of human TAAR1; Q96RJ0; activation, % at 3 µM; hit rate 0.99% among 360,000; CHO RD-HGA16 TAAR1, Fluo-8 calcium fluorescence; vehicle wells 0%, saturating PEA agonist 100%; AID 624467;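 active means activation above the mean activation of all test compounds in the run plus 3 SD, cut at about 38% in these data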
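Test system: RD-HGA16 (CHO) cells co-expressing Gα16 and hTAAR1; dosing: one-point dosing at 3 µM (nominal); timing: 17-24 h seeding, 75 min 37 °C dye, 30 min RT; signal: kinetic Fluo-8 calcium fluorescence; read-out basis: % activation relative to PEA EC100 response; controls: DMSO and PEA EC100; replicates: n 1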
OPRM1 ag: counter-screen for mouse HTR2A agonists: human mu opioid receptor agonists; U2OS OPRM1 beta-arrestin PathHunter, luminescence; DMSO 0%, DAMGO 9.3 µM 100%; activation, % at 9.3 µM; hit rate 5.3% among 2,300; shares compounds with m5-HT2A agonist;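 active means mean activation above the mean of DMSO-only wells plus 3 SD, cut at about 0.5% in these data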
Target sequence (P35372 whole entry, looked up): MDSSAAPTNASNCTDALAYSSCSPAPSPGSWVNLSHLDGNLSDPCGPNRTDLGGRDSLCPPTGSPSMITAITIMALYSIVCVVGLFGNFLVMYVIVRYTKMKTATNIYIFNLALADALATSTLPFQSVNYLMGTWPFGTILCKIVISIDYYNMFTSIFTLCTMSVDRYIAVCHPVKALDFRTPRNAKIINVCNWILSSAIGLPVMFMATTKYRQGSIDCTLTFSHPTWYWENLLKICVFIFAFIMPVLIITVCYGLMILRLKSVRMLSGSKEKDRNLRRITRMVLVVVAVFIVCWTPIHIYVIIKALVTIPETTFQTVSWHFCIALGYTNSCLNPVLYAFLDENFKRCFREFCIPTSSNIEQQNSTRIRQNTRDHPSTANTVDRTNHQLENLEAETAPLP
m5-HT2A ag conf: mouse HTR2A agonism confirmed | hit rate 19% among 2,300 | activation, % at 7.6 µM | CHO-K1 PathHunter beta-arrestin recruitment, luminescence; DMSO 0%, 30 µM serotonin 100% | shares compounds with m5-HT2A agonist;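 active means mean activation across triplicates above the hit threshold derived in the original primary screen, cut at about 15% in these data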
Numbers stand for hits; n = inactive; x = no result shown.

SMILES | TAAR1 antagonist | M1 ag | M1 PAM | m5-HT2A agonist | M1 antag | TAAR1 agonist | OPRM1 ag | m5-HT2A ag conf
C=C(C)c1cccc(C(C)(C)NC(=O)N2CCCCC2CC)c1 (stereo unspecified) | n | n | n | 53 | n | n | n | 17
COc1ccc(C2Nc3ccccc3NC3=C2C(=O)CC(C)(C)C3)cc1OC (stereo unspecified) | n | n | n | 17.2 | n | n | 0.7 | n
CCN1C(=O)N[C@@H](c2cccc(C(F)(F)F)c2)[C@@H](C(=O)OC)[C@H]1C | n | n | n | n | n | n | x | x
CN(CCO)c1cccc2c1S(=O)(=O)N[C@@H](Cc1ccccc1)CO2 | n | x | x | n | x | n | x | x
C=CCn1c(SCC(=O)NC2CCCCC2)nnc1-c1ccccn1 | n | n | n | 14 | n | n | n | n
Cc1cc(C(=O)Nc2ccc(Nc3ccccc3)cc2)ccc1[N+](=O)[O-] | n | n | n | n | n | n | x | x
CC(/C=N/n1c(-c2ccncc2)n[nH]c1=S)=C\c1ccco1 | n | n | n | 20.2 | n | n | n | n
CCCn1c(N)cc(=O)n(CCC)c1=O | n | n | n | 15.8 | n | n | n | n
Cc1c(C(=O)NCc2ccccn2)sc(=O)n1Cc1ccc(-c2ccccc2)cc1 | n | n | n | 24.7 | n | n | n | n
CC(C)C(=O)Nc1ccc(NC(=S)NC(=O)c2cc3ccccc3o2)cc1 | n | n | n | n | n | n | x | x
Cc1ccc(N2CCN(C(=O)C3CCCN(c4ncnc5c4nc4n5CCCCC4)C3)CC2)c(C)c1 (stereo unspecified) | n | n | n | 15 | n | n | n | n
CCc1nc2c(OCC(=O)C(C)(C)C)cccn2c1N(C)C(=O)CC(C)C | n | n | n | 16 | n | n | n | n
Cc1cccc(-n2ncc3c2CCCC3NC(=O)C2(C(N)=O)CC2)c1C (stereo unspecified) | n | n | n | 15 | n | n | n | n
COc1ccc(S(=O)(=O)N2CCCC2CNC(=O)C(=O)NC2CCCC2)cc1 (stereo unspecified) | n | n | n | n | n | n | x | x
O=C(c1ccc(C(F)(F)F)cc1)N1CCC(=O)N(C(COCc2ccccc2)Cc2ccccc2)CC1 (stereo unspecified) | n | n | n | n | n | n | x | x
CCc1nc2ccc(C(=O)NCCC(C)C)cn2c1N(CCN(C)C)CC1CC1 | n | n | n | n | n | n | x | x
Cc1ccsc1C(=O)NC(C)c1ccccc1 (stereo unspecified) | n | n | n | n | n | n | x | x
O=C(c1ccccc1F)N1CCN(Cc2nc3sc4c(c3c(=O)[nH]2)CCCC4)CC1 | n | n | n | 15.6 | n | n | n | n
C=C(C)c1cccc(C(C)(C)NC(=O)Nc2ccc(OC)cc2)c1 | n | n | n | 17 | n | n | n | n
COCCNC(=O)c1onc(CSc2cc(C)cc(C)c2)c1C(=O)NCCOC | n | n | n | n | n | n | x | x
O=C(Nc1ccc(Br)cc1C(=O)O)c1ccc2c(c1)C(=O)N(Cc1ccccc1)C2=O | n | n | n | 15 | n | n | n | n
Cc1ccc(/C=C/C(=O)Nc2ccc(S(=O)(=O)Nc3onc(C)c3C)cc2)cc1 | n | n | n | n | n | n | x | x
CNC12CCc3cc(OC)c(OC)c(c31)-c1cc3c(cc1C2)OCO3 (stereo unspecified) | n | x | x | x | x | n | x | x
CN1CCCN(C(=O)c2c(F)cccc2Cl)CC1 | n | n | n | n | n | n | x | x
CN(C)CC[C@@H](c1ccc(Br)cc1)c1ccccn1 | n | n | n | n | n | n | x | x
Cc1cc(S(=O)(=O)N2CCCOC2CNC(=O)C(=O)NCc2cccs2)ccc1F (stereo unspecified) | n | n | n | n | n | n | x | x
